The source of these data is article PMC12594201 (Proteins, 2025).

For orientation: Kd means the concentration at which binding is half-saturated.

Assay [1] has as its target T1, β‐clamp (Escherichia coli, UniProt P0A988). The assay can be described thus: Calculated fraction of β‐clamp bound / saturation level. Particulars: NMR titration, 200 μM β‐clamp with up to 800 μM peptide. It counts as binding, E. coli. In short, it runs like this:
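Fraction of β-clamp bound computed from the quadratic single-site equation using total protein concentration, total ligand concentration and K_D. […]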

Assay [2] deals with T1, β‐clamp. Particulars: literature values; ref [34], [35]; cited from earlier work.

T1 sequence (P0A988 whole entry): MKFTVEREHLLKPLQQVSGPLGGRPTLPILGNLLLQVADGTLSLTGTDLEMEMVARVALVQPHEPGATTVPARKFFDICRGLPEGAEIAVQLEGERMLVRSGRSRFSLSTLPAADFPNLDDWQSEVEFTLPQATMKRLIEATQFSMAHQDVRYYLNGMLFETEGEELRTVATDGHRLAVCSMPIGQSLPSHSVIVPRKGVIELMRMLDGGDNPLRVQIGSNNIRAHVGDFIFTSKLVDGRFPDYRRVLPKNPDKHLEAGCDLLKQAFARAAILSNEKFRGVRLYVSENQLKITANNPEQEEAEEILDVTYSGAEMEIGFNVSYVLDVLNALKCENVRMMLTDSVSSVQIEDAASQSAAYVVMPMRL

As for NH3 ^+‐GWLDPQMERQLVLGL‐COO^— [pol IV*], the “saturation level of β‐clamp” value at β‐clamp [1] is reported as over 98%. In addition, the Kd at β‐clamp [2] is 2 to 8 µM.
